Source: ChEMBL document CHEMBL4028845, “Design, Synthesis, and Properties of a Potent Inhibitor of Pseudomonas aeruginosa Deacetylase LpxC” (J Med Chem, 2017)
Values after ≈ are worked out from the molar mass of the structure shown. Active and inactive are the calls of the source. No cut-off for these calls is given here.

Experiments:
Klebsiella oxytoca = experiment: Antibacterial activity against Klebsiella oxytoca NB30007 after 18 to 24 hrs; format: functional
In short: (§1)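 Broth MIC per CLSI guidelines in cation-adjusted Mueller Hinton broth. Compounds were dissolved and serially diluted in DMSO (carbapenems in water) before addition to plates. Incubation was at 37 °C for 18−24 h. MIC is the lowest concentration preventing visible growth. MIC50/MIC90 are the concentrations inhibiting 50% or 90% of isolates tested.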

Histone deacetylase 9 = Histone deacetylase 9 (Homo sapiens, UniProt Q9UKV0); experiment: Inhibition of human HDAC9
Histone deacetylase 5 = Histone deacetylase 5 (Homo sapiens, UniProt Q9UQL6); experiment: Inhibition of human HDAC5
Histone deacetylase 8 = Histone deacetylase 8 (Homo sapiens, UniProt Q9BY41); experiment: Inhibition of human HDAC8
Histone deacetylase 11 = Histone deacetylase 11 (Homo sapiens, UniProt Q96DB2); experiment: Inhibition of human HDAC11
[1] = Solubility of the compound at pH 6.8 by high throughput screening assay; format: physicochemical; details: buffer, read-out: solubility
Pseudomonas aeruginosa [2] = experiment: Antibacterial activity against Pseudomonas aeruginosa NB52096 after 18 to 24 hrs; format: functional; in short: as §1
[3] = Cytotoxicity against human K562 cells assessed as reduction in cell viability after 72 hrs by WST1 assay; format: cell-based
In short: (§2)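 Cells were grown and assayed in medium with 10% heat-inactivated FBS and exposed to compound for 72 h. Metabolic activity was read as WST-1 cleavage to formazan at A450, with puromycin as positive control. CC50 (50% reduction in viability) was calculated from dose-response curves.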

Pseudomonas aeruginosa [4] = experiment: Antibacterial activity against Pseudomonas aeruginosa clinical isolate infected in iv dosed BalbC mouse neutropenic model assessed as concentration required to show bacterial stasis in lung administered as bid at 2 and 8 hrs post infection measured after 24 hrs
Histone deacetylase 7 = Histone deacetylase 7 (Homo sapiens, UniProt Q8WUI4); experiment: Inhibition of human HDAC7
Pseudomonas aeruginosa [5] = experiment: Antibacterial activity against Pseudomonas aeruginosa clinical isolate infected in iv dosed BalbC mouse neutropenic model assessed as concentration required to show reduction in bacterial burden in lung of 2 log below stasis administered as bid at 2 and 8 hrs post infection measured after 24 hrs
Histone deacetylase 3 = Histone deacetylase 3 (Homo sapiens, UniProt O15379); experiment: Inhibition of human HDAC3
[6] = target: Polyamine deacetylase HDAC10 (Homo sapiens, UniProt Q969S8); experiment: Inhibition of human HDAC10
[7] = test system: Stenotrophomonas maltophilia; experiment: Antibacterial activity against Stenotrophomonas maltophilia NB55011 after 18 to 24 hrs; format: functional; in short: as §1
Pseudomonas aeruginosa [8] = experiment: Antibacterial activity against Pseudomonas aeruginosa NB52001 after 18 to 24 hrs; format: functional; in short: as §1
Pseudomonas aeruginosa [9] = experiment: Antibacterial activity against hypersusceptible Pseudomonas aeruginosa Z61 after 18 to 24 hrs; format: functional; in short: as §1
Proteus mirabilis = experiment: Antibacterial activity against Proteus mirabilis NB32022 after 18 to 24 hrs; format: functional; in short: as §1
Alcaligenes = experiment: Antibacterial activity against Alcaligenes xylosus NB56002 after 18 to 24 hrs; format: functional; in short: as §1
Escherichia coli [10] = experiment: Antibacterial activity against Escherichia coli NB27047 after 18 to 24 hrs; format: functional; in short: as §1
Burkholderia cepacia = experiment: Antibacterial activity against Burkholderia cepacia NB49016 after 18 to 24 hrs; format: functional; in short: as §1
Histone deacetylase 4 = Histone deacetylase 4 (Homo sapiens, UniProt P56524); experiment: Inhibition of human HDAC4
[11] = Cytotoxicity against human HepG2 cells assessed as reduction in cell viability after 72 hrs by WST1 assay; format: cell-based; in short: as §2
Histone deacetylase 1 = Histone deacetylase 1 (Homo sapiens, UniProt Q13547); experiment: Inhibition of human HDAC1
Klebsiella aerogenes = experiment: Antibacterial activity against Enterobacter aerogenes NB24004 after 18 to 24 hrs; format: functional; in short: as §1
Escherichia coli [12] = experiment: Antibacterial activity against efflux pump deficient Escherichia coli after 18 to 24 hrs; format: functional
In short: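 MIC per CLSI guidelines. Strains grown in cation-adjusted Mueller Hinton broth. Compounds dissolved in DMSO and serially diluted in DMSO (carbapenems in water) before addition to microtiter plates. Incubation at 37 °C for 18−24 h. MIC is the lowest concentration preventing visible growth.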

Acinetobacter baumannii = experiment: Antibacterial activity against Acinetobacter baumannii NB48015 after 18 to 24 hrs; format: functional; in short: as §1
Klebsiella pneumoniae = experiment: Antibacterial activity against Klebsiella pneumoniae NB29018 after 18 to 24 hrs; format: functional; in short: as §1
[13] = target: Protein deacetylase HDAC6 (Homo sapiens, UniProt Q9UBN7); experiment: Inhibition of human HDAC6
Pseudomonas aeruginosa [14] = experiment: Antibacterial activity against Pseudomonas aeruginosa ATCC 27853 in CD1 mouse thigh infection model assessed as reduction in bacterial burden in thigh at 160 to 320 mg/kg, iv administered at 2 hrs post infection measured after 24 hrs
Pseudomonas aeruginosa [15] = experiment: Antibacterial activity against Pseudomonas aeruginosa PAO1 K767 after 18 to 24 hrs; format: functional; in short: as §1
[16] = Protein binding in mouse plasma; format: ADME, cell-free; details: read-out: PPB (converted)
[17] = Protein binding in human plasma; format: ADME, cell-free; details: read-out: PPB (converted)
[18] = Protein binding in rat plasma; format: ADME, cell-free; details: read-out: PPB (converted)
Histone deacetylase 2 = Histone deacetylase 2 (Homo sapiens, UniProt Q92769); experiment: Inhibition of human HDAC2
Pseudomonas aeruginosa [19] = experiment: Antibacterial activity against Pseudomonas aeruginosa clinical isolate after 18 to 24 hrs; format: functional
Pseudomonas aeruginosa [20] = experiment: Antibacterial activity against mexAB-oprM deficient Pseudomonas aeruginosa K1119 after 18 to 24 hrs; format: functional; in short: as §1

Sequence of Histone deacetylase 1 (Q13547 whole entry): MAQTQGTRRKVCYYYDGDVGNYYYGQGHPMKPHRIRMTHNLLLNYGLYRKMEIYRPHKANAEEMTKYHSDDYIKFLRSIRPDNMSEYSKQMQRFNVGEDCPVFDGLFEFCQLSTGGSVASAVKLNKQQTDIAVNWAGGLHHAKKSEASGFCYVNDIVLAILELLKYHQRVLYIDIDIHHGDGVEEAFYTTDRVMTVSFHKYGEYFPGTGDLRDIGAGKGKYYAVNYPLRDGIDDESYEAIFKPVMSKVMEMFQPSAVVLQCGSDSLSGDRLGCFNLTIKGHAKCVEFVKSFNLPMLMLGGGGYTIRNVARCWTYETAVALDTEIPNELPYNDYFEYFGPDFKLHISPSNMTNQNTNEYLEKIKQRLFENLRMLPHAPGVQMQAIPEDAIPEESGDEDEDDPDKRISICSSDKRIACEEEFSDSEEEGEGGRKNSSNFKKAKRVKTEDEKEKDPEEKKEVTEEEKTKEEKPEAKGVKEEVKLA
Sequence of Histone deacetylase 8 (Q9BY41 whole entry): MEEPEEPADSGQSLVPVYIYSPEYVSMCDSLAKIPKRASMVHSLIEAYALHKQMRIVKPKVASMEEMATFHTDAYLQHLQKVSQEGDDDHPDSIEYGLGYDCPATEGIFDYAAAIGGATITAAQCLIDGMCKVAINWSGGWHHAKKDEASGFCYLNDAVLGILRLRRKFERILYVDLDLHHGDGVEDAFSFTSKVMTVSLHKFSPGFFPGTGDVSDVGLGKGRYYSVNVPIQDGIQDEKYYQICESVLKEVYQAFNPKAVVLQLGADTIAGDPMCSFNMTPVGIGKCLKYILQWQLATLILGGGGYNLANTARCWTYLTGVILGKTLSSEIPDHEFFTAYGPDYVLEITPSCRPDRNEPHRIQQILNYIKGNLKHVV
Sequence of Histone deacetylase 5 (Q9UQL6 whole entry): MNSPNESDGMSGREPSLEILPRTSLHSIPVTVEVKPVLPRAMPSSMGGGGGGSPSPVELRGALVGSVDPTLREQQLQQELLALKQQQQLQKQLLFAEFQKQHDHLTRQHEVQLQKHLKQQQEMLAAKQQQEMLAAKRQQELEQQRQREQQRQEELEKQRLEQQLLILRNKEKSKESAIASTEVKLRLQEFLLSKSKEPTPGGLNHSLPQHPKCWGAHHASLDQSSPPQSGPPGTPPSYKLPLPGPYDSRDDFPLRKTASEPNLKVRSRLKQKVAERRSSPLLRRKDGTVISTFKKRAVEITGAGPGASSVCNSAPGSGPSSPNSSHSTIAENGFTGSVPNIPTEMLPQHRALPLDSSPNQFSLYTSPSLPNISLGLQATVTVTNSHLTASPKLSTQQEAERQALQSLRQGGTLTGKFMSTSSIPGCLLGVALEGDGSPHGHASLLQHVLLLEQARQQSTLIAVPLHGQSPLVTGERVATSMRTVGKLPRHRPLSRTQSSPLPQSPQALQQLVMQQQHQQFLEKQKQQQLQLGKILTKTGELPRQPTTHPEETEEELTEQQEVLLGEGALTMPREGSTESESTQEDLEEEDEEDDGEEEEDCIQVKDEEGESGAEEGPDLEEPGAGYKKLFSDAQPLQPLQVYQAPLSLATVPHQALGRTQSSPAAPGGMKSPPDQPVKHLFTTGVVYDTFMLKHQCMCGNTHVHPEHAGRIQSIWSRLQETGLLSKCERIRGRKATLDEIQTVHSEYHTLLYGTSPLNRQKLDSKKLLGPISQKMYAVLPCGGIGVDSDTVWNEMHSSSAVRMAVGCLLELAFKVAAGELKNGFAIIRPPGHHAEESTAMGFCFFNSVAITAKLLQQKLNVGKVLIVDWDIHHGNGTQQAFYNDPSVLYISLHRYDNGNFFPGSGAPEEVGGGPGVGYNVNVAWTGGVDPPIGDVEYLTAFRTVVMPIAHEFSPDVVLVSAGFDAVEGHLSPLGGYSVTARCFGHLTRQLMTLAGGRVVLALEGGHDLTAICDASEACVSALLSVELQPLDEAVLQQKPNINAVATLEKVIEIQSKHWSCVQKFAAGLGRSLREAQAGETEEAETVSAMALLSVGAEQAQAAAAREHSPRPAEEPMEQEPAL
Sequence of Histone deacetylase 4 (P56524 whole entry): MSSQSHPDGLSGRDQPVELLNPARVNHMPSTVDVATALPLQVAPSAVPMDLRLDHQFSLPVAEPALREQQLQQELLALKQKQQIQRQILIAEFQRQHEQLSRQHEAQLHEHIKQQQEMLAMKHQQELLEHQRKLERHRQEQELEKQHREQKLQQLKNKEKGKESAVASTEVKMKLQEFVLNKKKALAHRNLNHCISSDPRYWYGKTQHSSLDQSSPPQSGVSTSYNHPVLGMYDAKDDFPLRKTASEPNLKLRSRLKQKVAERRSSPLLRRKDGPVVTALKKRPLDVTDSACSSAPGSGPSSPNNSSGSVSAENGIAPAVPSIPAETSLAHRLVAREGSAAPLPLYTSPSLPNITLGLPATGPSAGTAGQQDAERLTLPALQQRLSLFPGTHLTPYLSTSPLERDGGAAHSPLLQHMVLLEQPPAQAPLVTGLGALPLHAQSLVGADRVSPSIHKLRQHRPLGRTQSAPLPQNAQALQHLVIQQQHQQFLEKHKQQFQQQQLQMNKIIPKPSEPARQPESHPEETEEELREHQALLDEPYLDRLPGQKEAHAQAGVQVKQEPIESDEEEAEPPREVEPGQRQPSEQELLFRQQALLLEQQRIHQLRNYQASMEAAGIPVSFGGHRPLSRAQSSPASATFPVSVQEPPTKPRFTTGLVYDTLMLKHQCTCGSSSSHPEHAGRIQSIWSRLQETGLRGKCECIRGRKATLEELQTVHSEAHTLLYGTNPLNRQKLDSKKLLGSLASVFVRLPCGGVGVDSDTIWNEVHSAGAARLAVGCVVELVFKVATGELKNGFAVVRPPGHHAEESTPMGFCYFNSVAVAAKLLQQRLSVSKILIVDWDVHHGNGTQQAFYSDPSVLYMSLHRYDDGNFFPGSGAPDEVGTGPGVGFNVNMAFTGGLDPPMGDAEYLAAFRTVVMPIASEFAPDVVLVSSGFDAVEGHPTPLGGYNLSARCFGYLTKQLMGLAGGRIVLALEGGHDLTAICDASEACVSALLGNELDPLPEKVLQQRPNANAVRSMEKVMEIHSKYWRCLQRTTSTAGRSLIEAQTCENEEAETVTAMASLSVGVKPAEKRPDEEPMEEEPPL
Sequence of Polyamine deacetylase HDAC10 (Q969S8 whole entry): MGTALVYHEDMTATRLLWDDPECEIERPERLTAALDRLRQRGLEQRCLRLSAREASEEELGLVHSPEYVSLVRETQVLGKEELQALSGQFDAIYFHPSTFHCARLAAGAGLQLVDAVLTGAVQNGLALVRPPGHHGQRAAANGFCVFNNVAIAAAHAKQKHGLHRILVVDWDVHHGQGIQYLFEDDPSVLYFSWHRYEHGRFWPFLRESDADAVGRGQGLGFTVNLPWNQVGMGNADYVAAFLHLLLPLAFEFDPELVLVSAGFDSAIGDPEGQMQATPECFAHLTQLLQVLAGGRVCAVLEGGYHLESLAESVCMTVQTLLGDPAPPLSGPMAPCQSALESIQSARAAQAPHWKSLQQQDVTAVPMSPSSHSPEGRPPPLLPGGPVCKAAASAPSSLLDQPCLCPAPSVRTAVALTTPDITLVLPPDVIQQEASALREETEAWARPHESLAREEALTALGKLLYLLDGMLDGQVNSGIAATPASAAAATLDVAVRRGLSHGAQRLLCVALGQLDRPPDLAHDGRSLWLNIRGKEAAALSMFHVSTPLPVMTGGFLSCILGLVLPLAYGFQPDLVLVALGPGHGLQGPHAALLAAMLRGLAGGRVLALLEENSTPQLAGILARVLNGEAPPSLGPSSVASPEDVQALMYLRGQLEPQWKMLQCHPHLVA
Sequence of Histone deacetylase 2 (Q92769 whole entry): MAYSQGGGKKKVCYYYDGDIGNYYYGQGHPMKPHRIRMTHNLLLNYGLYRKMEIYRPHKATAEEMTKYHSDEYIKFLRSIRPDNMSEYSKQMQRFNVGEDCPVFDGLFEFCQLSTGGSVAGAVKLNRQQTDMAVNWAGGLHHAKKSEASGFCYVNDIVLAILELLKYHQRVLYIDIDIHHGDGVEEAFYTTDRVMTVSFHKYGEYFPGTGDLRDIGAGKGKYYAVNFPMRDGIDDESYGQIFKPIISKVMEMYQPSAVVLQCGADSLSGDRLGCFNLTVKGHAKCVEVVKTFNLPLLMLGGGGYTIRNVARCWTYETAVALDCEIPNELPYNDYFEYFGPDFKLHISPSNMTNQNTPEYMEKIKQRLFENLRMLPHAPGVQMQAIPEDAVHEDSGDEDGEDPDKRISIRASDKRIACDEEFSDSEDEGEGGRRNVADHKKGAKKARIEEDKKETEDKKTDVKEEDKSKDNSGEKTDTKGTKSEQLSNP
Sequence of Histone deacetylase 3 (O15379 whole entry): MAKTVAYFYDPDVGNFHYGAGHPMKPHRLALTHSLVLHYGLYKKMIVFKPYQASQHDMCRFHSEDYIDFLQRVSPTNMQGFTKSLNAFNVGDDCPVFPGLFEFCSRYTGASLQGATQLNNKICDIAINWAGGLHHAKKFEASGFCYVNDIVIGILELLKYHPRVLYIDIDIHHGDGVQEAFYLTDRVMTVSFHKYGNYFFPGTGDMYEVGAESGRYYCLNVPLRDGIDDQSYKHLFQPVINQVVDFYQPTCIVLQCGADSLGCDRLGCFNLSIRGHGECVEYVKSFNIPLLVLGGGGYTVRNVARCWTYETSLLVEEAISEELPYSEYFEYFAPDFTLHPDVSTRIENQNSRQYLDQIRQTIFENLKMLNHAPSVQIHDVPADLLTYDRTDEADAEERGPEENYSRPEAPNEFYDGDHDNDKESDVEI
Sequence of Histone deacetylase 11 (Q96DB2 whole entry): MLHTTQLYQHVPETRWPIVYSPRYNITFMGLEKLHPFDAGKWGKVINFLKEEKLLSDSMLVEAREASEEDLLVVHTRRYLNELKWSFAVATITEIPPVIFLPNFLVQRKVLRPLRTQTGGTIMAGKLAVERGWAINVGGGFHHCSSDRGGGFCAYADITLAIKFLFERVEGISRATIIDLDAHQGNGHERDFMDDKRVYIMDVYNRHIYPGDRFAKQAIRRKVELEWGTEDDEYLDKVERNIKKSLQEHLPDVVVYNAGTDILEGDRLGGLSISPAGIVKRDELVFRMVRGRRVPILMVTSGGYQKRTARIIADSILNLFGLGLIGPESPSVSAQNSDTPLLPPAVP

## CC#CCOc1ccc(C(=O)N[C@H](C(=O)NO)C(C)(C)N)cc1
Klebsiella oxytoca
  MIC: 16 µg/mL (≈ 50.1 µM)
Histone deacetylase 9
  IC50: > 30 µM
Histone deacetylase 5
  IC50: > 30 µM
Histone deacetylase 8
  IC50: > 30 µM
Histone deacetylase 11
  IC50: > 30 µM
[1]
  solubility: > 327 µg/mL
Pseudomonas aeruginosa [2]
  MIC: 2 µg/mL (≈ 6.26 µM)
[3]
  CC50 at 72 h: > 295 µM
Pseudomonas aeruginosa [4]
  Activity: 7.1 mg/kg/day
Histone deacetylase 7
  IC50: > 30 µM
Pseudomonas aeruginosa [5]
  Activity: 20 mg/kg/day
Histone deacetylase 3
  IC50: > 30 µM
[6]
  IC50: > 30 µM
[7]
  MIC: 32 µg/mL (≈ 100 µM)
Pseudomonas aeruginosa [8]
  MIC: 1 µg/mL (≈ 3.13 µM)
Pseudomonas aeruginosa [9]
  MIC: 0.25 µg/mL (≈ 0.783 µM)
Proteus mirabilis
  MIC: 64 µg/mL (≈ 200 µM)
Alcaligenes
  MIC: 16 µg/mL (≈ 50.1 µM)
Escherichia coli [10]
  MIC: 64 µg/mL (≈ 200 µM)
Burkholderia cepacia
  MIC: 32 µg/mL (≈ 100 µM)
Histone deacetylase 4
  IC50: > 30 µM
[11]
  CC50 at 72 h: > 295 µM
Histone deacetylase 1
  IC50: > 30 µM
Klebsiella aerogenes
  MIC: > 128 µg/mL
Escherichia coli [12]
  MIC: 1 to 2 µg/mL (≈ 3.13 to 6.26 µM)
Acinetobacter baumannii
  MIC: > 128 µg/mL
Klebsiella pneumoniae
  MIC: 16 µg/mL (≈ 50.1 µM)
[13]
  IC50: > 30 µM
Pseudomonas aeruginosa [14]
  Activity: Active
Pseudomonas aeruginosa [15]
  MIC: 0.5 µg/mL (≈ 1.57 µM)
[16]
  fraction unbound: 0.772
[17]
  fraction unbound: 0.193
[18]
  fraction unbound: 0.779
Histone deacetylase 2
  IC50: > 30 µM
Pseudomonas aeruginosa [19]
  MIC50: 1 µg/mL (≈ 3.13 µM)
  MIC90: 2 µg/mL (≈ 6.26 µM)
Pseudomonas aeruginosa [20]
  MIC: 0.06 µg/mL (≈ 0.188 µM)
